Screens deposited in PubChem BioAssay by The Scripps Research Institute Molecular Screening Center.
Only some compounds are listed: those with a hit (about 4.6% of all), similar ones and a draw of the others.
OX1R antag-1: antagonists of human orexin 1 receptor (OX1R) | Orexin/Hypocretin receptor type 1 (Homo sapiens), O43613 | OX1R-expressing cells, FRET antagonist read-out | inhibition, % at 6.6 µM | 330,000 tested, 1.8% active; in the data active means inhibition mostly above about 38%, no sharp cut-off; inactive means mostly below about 40%;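 further: 0% = agonist challenge alone and 100% = reference antagonist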
OX1R antag-2: OX1R (HCRTR1) antagonists, primary screen, fluorescence, CHO/OX1R cells, Fluo-8 calcium, orexin A; Fluo-8 calcium fluorescence; inhibition, % at 5 µM; 330,000 tested, 0.43% active; AID 434989, 2010;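 active means inhibition above its plate's threshold, mean inhibition of all tested compounds on the plate plus 3 SD, cut at about 37% in these data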;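 further: 0% = orexin A challenge wells and 100% = SB-334867-A antagonist wells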
TAAR1 ag: human TAAR1 agonists, primary screen, Fluo-8 calcium fluorescence, CHO RD-HGA16 cells; Trace amine-associated receptor 1 (Homo sapiens), Q96RJ0; vehicle wells 0%, saturating PEA agonist 100%; activation, % at 3 µM; 360,000 tested, 0.99% active;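 active means activation above the mean activation of all test compounds in the run plus 3 SD, cut at about 38% in these data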
Target sequence (Q96RJ0 whole entry, looked up): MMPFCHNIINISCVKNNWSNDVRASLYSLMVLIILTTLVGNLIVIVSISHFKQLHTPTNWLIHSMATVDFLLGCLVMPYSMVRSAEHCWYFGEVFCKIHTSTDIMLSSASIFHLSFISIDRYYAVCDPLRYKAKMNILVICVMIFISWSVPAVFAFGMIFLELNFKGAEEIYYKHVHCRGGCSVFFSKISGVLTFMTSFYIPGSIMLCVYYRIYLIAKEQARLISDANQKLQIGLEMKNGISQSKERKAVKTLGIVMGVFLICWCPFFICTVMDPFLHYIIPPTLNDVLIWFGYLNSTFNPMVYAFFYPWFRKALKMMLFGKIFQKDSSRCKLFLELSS
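Repeats: no replicates (n 1) | Material: CHO-derived RD-HGA16 cells with stable Gα16 and human TAAR1 | Technique: Kinetic Fluo-8 calcium fluorescence | Schedule: 17-24 h seeding, 75 min 37 °C dye, 30 min RT | Evaluation: % activation from peak over basal fluorescence ratio, DMSO-to-PEA scaled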
GPR7 antag: GPR7 receptor antagonists, primary screen, cell-based, fluorescence, single concentration; Neuropeptides B/W receptor type 1 (Homo sapiens), P48145; GPR7-expressing cells, fluorescence antagonist assay; inhibition, % at 4.4 µM; 290,000 tested, 1.1% active; in the data active means inhibition above about 16%, passing the limit was not always enough;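 further: cells stimulated with the agonist NPW; 0% = agonist with vehicle and 100% = vehicle without agonist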
Target sequence (P48145 whole entry, looked up): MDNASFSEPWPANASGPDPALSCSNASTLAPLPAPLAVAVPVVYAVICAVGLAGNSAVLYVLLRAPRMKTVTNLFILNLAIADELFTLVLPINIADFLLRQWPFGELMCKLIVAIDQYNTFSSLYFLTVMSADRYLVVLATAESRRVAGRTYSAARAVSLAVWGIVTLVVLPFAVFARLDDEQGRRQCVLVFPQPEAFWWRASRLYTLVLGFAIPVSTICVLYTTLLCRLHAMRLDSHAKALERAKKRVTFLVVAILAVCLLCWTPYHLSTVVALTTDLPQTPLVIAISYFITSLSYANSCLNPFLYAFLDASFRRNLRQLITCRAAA
TAAR1 antag: human TAAR1 antagonists, primary screen, Fluo-8 calcium fluorescence, CHO RD-HGA16 cells | inhibition, % at 3 µM | 360,000 tested, 1.5% active | Trace amine-associated receptor 1 (Homo sapiens), Q96RJ0 | antagonist;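 active means inhibition above a per-plate cutoff, the mean inhibition of test compounds on that plate plus 3 SD, cut at about 49% in these data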;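 further: 0% = DMSO plus EC80 beta-PEA response and 100% = DMSO alone without agonist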
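Test system: CHO RD-HGA16 cells bearing hTAAR1 | Reagent: β-PEA, EC80 | Compound dosing: 3 µM, single point | Schedule: Dye loading 75 min at 37 °C, then 30 min room temperature | Signal: Calcium fluorescence with Fluo-8 | Evaluation: Percent inhibition of PEA-evoked calcium signal, max/basal emission ratio | Control set: DMSO-only wells and EC80 β-PEA-stimulated wells | Repeats: Singlicate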
CHO parental Ca: ATP-evoked calcium signal inhibitors, parental CHO, primary screen, counter-screen for OX1R antagonist project, cell-based, fluorescence, Fluo-8 calcium dye | parental CHO-K1, ATP-induced calcium, Fluo-8 fluorescence | inhibition, % at 5.6 µM | 330,000 tested, 0.63% active;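 active means inhibition above that plate's mean sample inhibition plus 3 SD, cut at about 26% in these data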;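 further: 0% = ATP-challenged DMSO wells and 100% = DMSO wells without ATP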
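test system = CHO parental line | reagent = ATP stimulus | measured by = intracellular calcium via Fluo-8 no-wash fluorescent dye | control set = ATP and no-ATP DMSO wells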
OX1R Fluo8 conf: OX1R (HCRTR1) antagonists, confirmation, fluorescence, CHO/OX1R cells, Fluo-8 calcium, orexin A. shares compounds with OX1R antag-2. orexin A calcium Fluo-8 fluorescence. inhibition, % at 5 µM. 1,100 tested, 38% active; in the data active means inhibition above about 29%;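 further: 0% = agonist challenge alone and 100% = reference antagonist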
CHO Ca counter: ATP-evoked calcium inhibition in parental CHO, counter-screen for OX1R antagonist project, cell-based, fluorescence, CHO-K1, triplicate; shares compounds with OX1R antag-2; ATP-induced calcium, Fluo-8 fluorescence; inhibition, % at 5.6 µM; 1,100 tested, 9.3% active; AID 492965, 2010;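 active means inhibition above a per-plate limit, the mean inhibition of that plate's test compounds plus 3 SD, cut at about 25% in these data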;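 further: 0% = ATP challenge with DMSO and 100% = DMSO without ATP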
OX1R HTRF conf: OX1R (HCRTR1) antagonists, confirmation, cell-based, HTRF | shares compounds with OX1R antag-1 | OX1R-expressing cells, HTRF antagonist assay | inhibition, % at 6.6 µM | 1,800 tested, 49% active; in the data active means inhibition above about 55%;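 further: CHO cells expressing OX1R stimulated with orexin A at about EC80; 0% = agonist challenge alone and 100% = reference antagonist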
CHO-K1 HTRF: signal inhibition in parental CHO-K1 cells, counter-screen for OX1R antagonist project, cell-based, HTRF. shares compounds with OX1R antag-1. HTRF counterscreen. inhibition, % at 6.6 µM. 1,800 tested, 48% active. AID 493232, 2011; in the data active means inhibition above about 17%;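 further: 0% = agonist challenge with vehicle and 100% = vehicle alone without agonist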
* marks the source's active call; other numbers are inactive results; nt = no result given.

SMILES | OX1R antag-1 | OX1R antag-2 | TAAR1 ag | GPR7 antag | TAAR1 antag | CHO parental Ca | OX1R Fluo8 conf | CHO Ca counter | OX1R HTRF conf | CHO-K1 HTRF
c1ccc(COc2ncnc3c2ncn3CCCNCc2cccs2)cc1 | nt | nt | 0 | nt | -27 | nt | nt | nt | nt | nt
CCC(=O)NC(=S)Nc1ccc(NC(=O)c2ccc(OC)cc2)cc1 | 15 | 5 | 9 | -10 | -5 | 6 | nt | nt | nt | nt
Cc1ccc(S(=O)(=O)N2CCCC2C(=O)Nc2nc3c(s2)CCCC3)cc1 (centres undefined) | 78* | 44* | 3 | -16 | 5 | -18 | 31* | -14 | 93* | 1
COc1ccc(N2CCN(C(=O)CSc3ccc(C)cc3)CC2)cc1 | 14 | -11 | 4 | 1 | 5 | -2 | nt | nt | nt | nt
CC(=O)Oc1ccc(N2C(=O)c3cccc4c([N+](=O)[O-])ccc(c34)C2=O)cc1 | 30 | 44* | 2 | 19 | 10 | 25 | 35* | 29* | nt | nt
CCCCSc1ncnc2[nH]ncc12 | 10 | -1 | -2 | -1 | -10 | 2 | nt | nt | nt | nt
CC(C)CCN1C(=O)c2ccc(C(=O)Nc3ccccc3C(=O)O)cc2C1=O | nt | nt | 2 | 16 | -45 | nt | nt | nt | nt | nt
CN(c1ccccc1)S(=O)(=O)c1cccc(NC(=O)COc2cccc([N+](=O)[O-])c2)c1 | 33* | 46* | 26 | nt | 70* | 13 | 29 | 1 | 26 | 1
COc1ccc(N(C(=O)c2snc(C(N)=O)c2N)C(C(=O)NC2CCCC2)c2ccc3ncccc3c2)cc1 (centres undefined) | 19 | -4 | 7 | -18 | 48 | -14 | nt | nt | nt | nt
CCn1c(-c2ccccc2Cl)nn(CC(=O)Nc2cc(Cl)ccc2Cl)c1=S | 54* | 46* | 23 | -9 | 4 | -6 | 8 | -5 | 49 | -6
Cc1ccc(Cl)cc1NC(=O)Cn1nc(-c2cccs2)ccc1=O | 98* | 58* | 4 | 10 | 7 | 6 | 24 | -7 | 61* | 4
CCn1c2ccccc2c2cc(NC(=O)c3cc(OC)cc(OC)c3)ccc21 | 85* | 81* | -1 | -4 | -8 | -15 | 96* | -13 | 89* | -11
CCn1c(SCC(=O)Nc2ccc3c(c2)c2ccccc2n3CC)nnc1-c1ccco1 | 81* | 64* | 0 | 12 | -6 | -23 | 35* | -10 | 83* | 3
Cc1cc(Cl)ccc1OCCCC(=O)NCCN1C(=O)S/C(=C\c2cccnc2)C1=O | 114* | 94* | 8 | -11 | 9 | -25 | 94* | -6 | 91* | 10
COc1cc(/C=C2\NC(=O)NC2=O)cc(Br)c1OC | -4 | 0 | 7 | 3 | 1 | -8 | nt | nt | nt | nt
O=C(Nc1ccccc1)[C@@H]1CCCN1S(=O)(=O)c1ccc(Cl)cc1 | 62* | 45* | 3 | nt | -13 | -15 | 39* | -12 | 78* | 8
COc1ccccc1CN1C(=O)[C@@H]2Cc3c([nH]c4ccccc34)C(C)(C)N2C1=O | 16 | 0 | 13 | nt | 24 | -11 | nt | nt | nt | nt
O=C(C1CCCN1S(=O)(=O)c1cccc2cccnc12)N1CCn2c1nc1ccccc12 (centres undefined) | 96* | 45* | nt | -9 | nt | -6 | 53* | -5 | 90* | 2
COc1ccc(/C=N/Nc2snc(SC)c2C#N)cc1OC | 109* | 74* | 26 | 2 | 4 | -17 | 53* | -2 | 96* | 17*
O=C(NCc1ccccc1)N1CCN(c2ccc(F)cc2)CC1 | 18 | -18 | 2 | -11 | -9 | -1 | nt | nt | nt | nt
Cc1cc(NC(=O)CSc2nc3ccccc3[nH]2)n(-c2ccccc2)n1 | 60* | 61* | 2 | -6 | -39 | -35 | 27 | -18 | 62* | -9
COc1ccccc1C#Cc1ccc2c(=O)c3ccccc3n(C)c2c1 | 29 | -38 | 10 | -3 | 19 | -20 | nt | nt | nt | nt
O=C(CNC(=O)c1ccccc1Br)N/N=C/c1cccs1 | -2 | -14 | 36 | -6 | -19 | 2 | nt | nt | nt | nt
Cc1ccc(S(=O)(=O)N(CC(=O)N2CCCC2)C2CCCCC2)cc1 | 4 | -20 | 8 | -18 | 5 | -12 | nt | nt | nt | nt
CC(C)CN(Cc1c(O)ccc2ccccc12)CC(C)C | 20 | -18 | 7 | -13 | -1 | -3 | nt | nt | nt | nt
SMILES | OX1R antag-1 | OX1R antag-2 | TAAR1 ag | GPR7 antag | TAAR1 antag | CHO parental Ca | OX1R Fluo8 conf | CHO Ca counter | OX1R HTRF conf | CHO-K1 HTRF
CNC(=O)OC1CC2CC1[C@H]1CCCCN1C2=O (some centres undefined) | nt | nt | 1 | nt | -4 | nt | nt | nt | nt | nt
CC(=O)Nc1cccc(OCC(=O)NC(C)c2ccc3ccccc3c2)c1 (centres undefined) | 90* | 51* | -1 | -3 | 8 | -13 | 62* | -4 | 78* | 12
CCn1c(SCC(=O)Nc2ccc3c(c2)oc2ccccc23)nnc1-c1ccc(N)cc1 | 84* | 36 | 6 | 5 | 0 | -3 | 37* | -21 | 42 | -14
C=CCn1c(SCC(=O)Nc2cc3oc4ccccc4c3cc2OC)nnc1-c1cnccn1 | 91* | 57* | 4 | 3 | 1 | -12 | 66* | -7 | 91* | 3
O=C(CSCc1ccccc1Br)N/N=C/c1ccc2c(c1)OCO2 | 59 | 18 | 7 | 8 | 28 | 3 | nt | nt | nt | nt
COc1cccc(/C=N/NC(=O)c2nnn(-c3nonc3N)c2CN(C)c2ccccc2)c1 | 70* | 52* | 4 | -12 | 20 | 9 | 41* | -3 | 93* | -2
O=C(CN(Cc1ccc(F)cc1)C(=O)C1CSC(=O)C1)NC1CCCCC1 (centres undefined) | 6 | -25 | -3 | 3 | 9 | -18 | nt | nt | nt | nt
